From ChEMBL document CHEMBL1142511, “[(18)F]-labeled isoindol-1-one and isoindol-1,3-dione derivatives as potential PET imaging agents for detection of beta-amyloid fibrils” (Bioorg Med Chem Lett, 2008)

Experiment: Displacement of [125I]TZDM from amyloid beta 1 to 42 aggregates
Procedure, shortened: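 Competitive binding against aggregated Aβ1–42 with [125I]TZDM as radioligand. Non-specific binding defined with 2 µM thioflavin T. Incubated 3 h at room temperature. Bound and free radioactivity separated by vacuum filtration through GF/B filters, followed by two washes with 10% EtOH at room temperature. IC50 converted to Ki by the Cheng–Prusoff equation.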

Compound	Ki
Nc1ccc(N2Cc3cc(OCCCF)ccc3C2=O)cc1	0.4 nM
CNc1ccc(-c2nc3ccc(O)cc3s2)cc1 [PITTSBURGH COMPOUND B UNLABELLED]	0.77 nM
CN(C)c1ccc(N2C(=O)c3ccc(OCCCF)cc3C2=O)cc1	0.85 nM
CNc1ccc(N2Cc3cc(OCCCF)ccc3C2=O)cc1	0.51 nM
CN(C)c1ccc(N2Cc3cc(OCCCF)ccc3C2=O)cc1	0.71 nM
CNc1ccc(N2C(=O)c3ccc(OCCF)cc3C2=O)cc1	0.6 nM
CNc1ccc(N2Cc3cc(OCCF)ccc3C2=O)cc1	0.91 nM
CN(C)c1ccc(N2Cc3cc(OCCF)ccc3C2=O)cc1	0.3 nM
Nc1ccc(N2C(=O)c3ccc(OCCCF)cc3C2=O)cc1	0.74 nM
Nc1ccc(N2Cc3cc(OCCF)ccc3C2=O)cc1	0.61 nM
CN(C)c1ccc(N2C(=O)c3ccc(OCCF)cc3C2=O)cc1	0.69 nM
CNc1ccc(N2C(=O)c3ccc(OCCCF)cc3C2=O)cc1	0.78 nM
Nc1ccc(N2C(=O)c3ccc(OCCF)cc3C2=O)cc1	0.59 nM
